Converted amounts (≈) assume the structure as drawn.
Tests used:
Type in all cases: functional
[1] = test system: Nakaseomyces glabratus; assay: Antifungal activity against Candida glabrata after 48 hrs by spectrophotometry; conditions: for MIC: Nakaseomyces glabratus, 48 h
Method in brief: (§1)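 Broth microdilution MIC against pathogenic human yeast strains. Saponin in malt extract broth (malt extract 15 g, peptone 5 g per L), final 3.12-200 µg/mL, serial dilution, triplicate wells. Each well inoculated with 10 µL of 10^4 CFU/mL suspension, incubated 30 °C for 48 h, growth read at 630 nm. MIC is the lowest concentration with no visible growth.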

[2] = test system: Candida albicans; assay: Antifungal activity against Candida albicans after 48 hrs by spectrophotometry; conditions: for MIC: Candida albicans, 48 h; method in brief: as §1
[3] = test system: Candida tropicalis; assay: Antifungal activity against Candida tropicalis after 48 hrs by spectrophotometry; conditions: for MIC: Candida tropicalis, 48 h; method in brief: as §1

SMILES: C[C@@H]1CC[C@@]2(OC1)O[C@H]1C[C@H]3[C@@H]4CC[C@@H]5C[C@@H](O[C@@H]6O[C@H](CO[C@@H]7O[C@H](CO)[C@@H](O)[C@H](O)[C@H]7O)[C@@H](O[C@@H]7O[C@H](CO)[C@@H](O)[C@H](O)[C@H]7O)[C@H](O)[C@H]6O[C@@H]6O[C@H](CO)[C@@H](O)[C@H](O)[C@H]6O)CC[C@]5(C)[C@H]4CC[C@]3(C)[C@H]1[C@@H]2C
- MIC [1]: 12.5 µg/mL (≈ 11.7 µM)
- MIC [2]: 25 µg/mL (≈ 23.5 µM)
- MIC [3]: 50 µg/mL (≈ 46.9 µM)

SMILES: C[C@@H]1CC[C@@]2(OC1)O[C@H]1C[C@H]3[C@@H]4CC[C@@H]5C[C@@H](O[C@@H]6O[C@H](CO[C@@H]7O[C@H](CO)[C@@H](O)[C@H](O)[C@H]7O)[C@@H](O[C@@H]7O[C@H](CO)[C@@H](O)[C@H](O)[C@H]7O)[C@H](O)[C@H]6O)CC[C@]5(C)[C@H]4CC[C@]3(C)[C@H]1[C@@H]2C
- MIC [1]: 12.5 µg/mL (≈ 13.8 µM)
- MIC [2]: 25 µg/mL (≈ 27.7 µM)
- MIC [3]: 50 µg/mL (≈ 55.4 µM)

SMILES: CO[C@]1(CC[C@@H](C)CO[C@@H]2O[C@H](CO)[C@@H](O)[C@H](O)[C@H]2O)O[C@H]2C[C@H]3[C@@H]4CC[C@@H]5C[C@@H](O[C@@H]6O[C@H](CO[C@@H]7O[C@H](CO)[C@@H](O)[C@H](O)[C@H]7O)[C@@H](O[C@@H]7O[C@H](CO)[C@@H](O)[C@H](O)[C@H]7O)[C@H](O)[C@H]6O[C@@H]6O[C@H](CO)[C@@H](O)[C@H](O)[C@H]6O)CC[C@]5(C)[C@H]4CC[C@]3(C)[C@H]2[C@@H]1C
- Activity [1]: >200 µg/mL
- Activity [2]: >200 µg/mL
- Activity [3]: >200 µg/mL

SMILES: C[C@@H]1CC[C@@]2(OC1)O[C@H]1C[C@H]3[C@@H]4CC[C@@H]5C[C@@H](O[C@@H]6O[C@H](CO[C@@H]7O[C@H](CO)[C@@H](O)[C@H](O)[C@H]7O)[C@@H](O)[C@H](O)[C@H]6O[C@@H]6O[C@H](CO)[C@@H](O)[C@H](O)[C@H]6O)CC[C@]5(C)[C@H]4CC[C@]3(C)[C@H]1[C@@H]2C [DISPOROSIDE A]
- MIC [1]: 25 µg/mL (≈ 27.7 µM)
- MIC [2]: 25 µg/mL (≈ 27.7 µM)
- MIC [3]: 50 µg/mL (≈ 55.4 µM)

SMILES: CC(=O)N1CCN(c2ccc(OCC3COC(Cn4ccnc4)(c4ccc(Cl)cc4Cl)O3)cc2)CC1 (stereo not given) [KETOCONAZOLE]
- MIC [1]: 0.78 µg/mL (≈ 1.47 µM)
- MIC [2]: 0.78 µg/mL (≈ 1.47 µM)
- MIC [3]: 1.56 µg/mL (≈ 2.94 µM)

Source: ChEMBL document CHEMBL1151265, “Steroidal saponins from Smilax medica and their antifungal activity” (2005)
